As a reminder, the Cmax is the maximum level reached in the sampled fluid or tissue.

Data on two compounds can be found in PMC3545439 (Investigational new drugs, 2010).

Data set [1] deals with patients with advanced solid tumors. Put plainly: Phase I dose escalation: toxicity. Type of data set: in vivo, human. An outline of the steps: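 Open-label, non-randomized 3+3 escalation in groups of 3–6, outpatient, with no intra-patient escalation. […] DLT was grade 4 hematologic or grade 3–4 non-hematologic toxicity (including diarrhea despite prophylaxis), or delay allowing fewer than 2 treatments in weeks 1–3. MTD was one level below the dose at which ≥2 patients had first-cycle DLT.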

Another data set concerns patients. Particulars: PO daily × 3 days, every 14 days, with infusional fluorouracil and leucovorin; cited from earlier work.
Data set [2] is described as follows: Vorinostat serum pharmacokinetics in patients. Type of data set: in vivo, human.
For data set [3] the following is noted: cited from earlier work.
For data set [4] the following is noted: cited from earlier work. The source holds these as a separate data set.
A short description of data set [5]: Flavopiridol plasma pharmacokinetics in patients. Type of data set: in vivo, human.

Molecules are shown by their SMILES. Read-outs that look alike come from different tables or passages of the source. Some results are limits rather than exact numbers.

For `O=C(CCCCCCC(=O)Nc1ccccc1)NO` [vorinostat, suberoylanilide hydroxamic acid], the “maximum tolerated dose (MTD) of vorinostat” value in data set [1] (21-d schedule: days 1–3 and 8–10, with flavopiridol 60 mg/m^2 over 1 hr days 2 and 9) was 600 mg/day; in data set [1] (28-d schedule: days 1–3 and 15–17, with split-dose flavopiridol days 2 and 16), 800 mg/day. Also, in the data set on patients, the MTD of vorinostat is reported as 1,700 mg. In data set [2] (800 mg dose level (MTD)), the “patients achieving vorinostat Cmax ≥2.5 μM” value was found to be 86%. Besides, in data set [2] (cycle 1 versus cycle −1, all patients, 95% CI 11%–43%), the “increase of vorinostat Cmax by flavopiridol” value is 27%. Also, the Cmax in data set [3] (read-out: average Cmax, vorinostat in combination with carboplatin and paclitaxel or FOLFOX) is under 2 µM; in data set [3] (standard dose 400 mg PO daily continuously) it was about 2.5 µM; in data set [3] (vorinostat 900 mg/m^2 IV daily × 3 days every 3 weeks), over 30 µM. The “vorinostat level that enhances chemotherapy in vitro” value in data set [4] was over 2.5 µM.
Consider `CN1CC[C@H](c2c(O)cc(O)c3c(=O)cc(-c4ccccc4Cl)oc23)[C@H](O)C1` [flavopiridol], for which the Cmax in data set [5] (human, plasma, intravenous) came out at 3.92 µM. Also, in data set [5] (patients tested (20)), the “patients achieving flavopiridol Cmax of ≥2 μM” value was determined as 90%. Moreover, the “maximum tolerated dose (MTD), flavopiridol” value in data set [1] (21-d schedule, bolus over 1 hr days 2 and 9, with vorinostat 600 mg/d) was 60 mg/m^2; in data set [1] (28-d schedule, split dose days 2 and 16, with vorinostat 800 mg/d), 30 mg/m^2 over 30 min followed by 30 mg/m^2 over 4 h.
